Measurements taken from paper PMC3344817 (ChemMedChem, 2011).

Columns and labels:
L1210 cells = test: Cytotoxicity; assay type: cell-based, murine; conditions: for RP (relative potency), L1210 cells: IC50 of 2 divided by IC50 of the compound; for IC50: Mus musculus, L1210, 48 h, read-out: IC50, L1210 cells
Molt 4/C8 T-lymphocytes = test: Cytotoxicity; assay type: cell-based, human; conditions: for IC50: Homo sapiens, Molt4/C8, 72 h, read-out: IC50, Molt 4/C8 cells; for RP (relative potency), Molt 4/C8 cells: IC50 of 2 divided by IC50 of the compound
CEM T-lymphocytes = test: Cytotoxicity; assay type: cell-based, human; conditions: IC50 of 2 divided by IC50 of the compound
[1] = system: JURKAT, Nalm-6, SUP-T1, or CEM cells; test: Flow cytometry analysis of apoptosis and necrosis; assay type: cell-based, human; conditions: after 20 h; relative to the percentage at 8 h; four non-adherent cell lines
How it was run: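 Test compound was incubated with JURKAT, Nalm-6, SUP-T1 or CEM cells in RPMI. After 8 and 20 h, cells were stained with Annexin-V-FITC plus propidium iodide. Flow cytometry gave the percentages of apoptotic, necrotic and viable cells.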

human tumor cell lines = test: US National Cancer Institute human tumor cell line screen; assay type: cell-based; conditions: 48 h; Figure 4
EL-4 = test: CC50 by flow cytometry with propidium iodide, EL-4; assay type: cell-based, murine
How it was run: (§1)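 Non-adherent lymphoma/leukaemia cells in RPMI were given a range of test compound concentrations (DMSO solution) for 22 h at 37°C. Plasma membrane disruption was scored by flow cytometry with propidium iodide to derive CC50, and values are the mean of three independent experiments. SI = CC50 toward NIH-3T3 fibroblasts ÷ CC50 toward the given non-adherent line.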

CEM = test: CC50 by flow cytometry with propidium iodide, CEM; assay type: cell-based, human; conditions: CC50 toward NIH-3T3 fibroblasts / CC50 toward CEM
How it was run: as §1

JURKAT = test: CC50 by flow cytometry with propidium iodide, JURKAT; assay type: cell-based, human
How it was run: as §1

Nalm6 = test: CC50 by flow cytometry with propidium iodide, Nalm6; assay type: cell-based, human
How it was run: as §1

Sup-T1 = test: CC50 by flow cytometry with propidium iodide, Sup-T1; assay type: cell-based, human
How it was run: as §1

[2] = CC50 by flow cytometry with propidium iodide, NIH-3T3 fibroblasts; assay type: cell-based, murine; conditions: mouse, NIH-3T3 fibroblasts (non-malignant)
How it was run: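 Adherent NIH-3T3 fibroblasts in DMEM received a range of test compound concentrations (DMSO solution) for 22 h at 37°C. CC50 was obtained by flow cytometry with propidium iodide, scoring plasma membrane disruption. Values are the mean of three independent experiments.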

Compound	RP (relative potency), L1210 cells (L1210 cells)	IC50 (L1210 cells)	IC50 (Molt 4/C8 T-lymphocytes)	RP (relative potency), Molt 4/C8 cells (Molt 4/C8 T-lymphocytes)	RP (relative potency), CEM cells (CEM T-lymphocytes)	also measured
O=C1C(=Cc2ccccc2)CN(C(=O)C=CC(=O)N2CC(=Cc3ccccc3)C(=O)C(=Cc3ccccc3)C2)CC1=Cc1ccccc1 [1 f, 1,4-Bis-(3,5-dibenzylidene-4-oxo-piperidin-1-yl)but-2-ene-1,4-dione]	0.3	28900 ± 2000 nM	4400 ± 2950 nM	1.8	0.2	
O=C1C(=Cc2ccccc2)CN(C(=O)C(=O)N2CC(=Cc3ccccc3)C(=O)C(=Cc3ccccc3)C2)CC1=Cc1ccccc1 [Compound 1a, 1,2-Bis(3,5-dibenzylidene-4-oxo-piperidin-1-yl)ethane-1,2-dione]	1.8	4460 ± 230 nM	460 ± 110 nM	18	2.5	apoptotic cells [1]: doubling; IC50 towards human tumor cell lines, comparison (human tumor cell lines): generally displays lower IC50 values than 1 b; SI (selectivity index), EL-4 (EL-4; CC50 toward NIH-3T3 fibroblasts / CC50 toward EL-4): 412; CC50 (EL-4; Mus musculus, EL4, 22 h, read-out: CC50, EL-4): 31 nM; SI (selectivity index), CEM (CEM): 376; SI (selectivity index), JURKAT (JURKAT; CC50 toward NIH-3T3 fibroblasts / CC50 toward JURKAT): 441; CC50 (JURKAT; Homo sapiens, Jurkat, 22 h, read-out: CC50, JURKAT): 29 nM; SI (selectivity index), Nalm6 (Nalm6; CC50 toward NIH-3T3 fibroblasts / CC50 toward Nalm6): 581; CC50 (Nalm6; Homo sapiens, NALM-6, 22 h, read-out: CC50, Nalm6): 22 nM; SI (selectivity index), Sup-T1 (Sup-T1; CC50 toward NIH-3T3 fibroblasts / CC50 toward Sup-T1): 33; CC50 (Sup-T1; Homo sapiens, SUP-T1, 22 h, read-out: CC50, Sup-T1): 384 nM; CC50 at 22 h [2]: 12800 nM
O=C1C(=Cc2ccccc2)CN(C(=O)CC(=O)N2CC(=Cc3ccccc3)C(=O)C(=Cc3ccccc3)C2)CC1=Cc1ccccc1 [Compound 1b, 1,3-Bis-(3,5-dibenzylidene-4-oxo-piperidin-1yl)propane-1,3-dione]	6.5	1230 ± 380 nM	70 ± 10 nM	115	9.3	
O=C1C(=Cc2ccccc2)CN(C(=O)CCC(=O)N2CC(=Cc3ccccc3)C(=O)C(=Cc3ccccc3)C2)CC1=Cc1ccccc1 [Compound 1c, 1,4-Bis-(3,5-dibenzylidene-4-oxo-piperidin-1-yl)butane-1,4-dione]	0.6	14000 ± 1200 nM	570 ± 160 nM	14	1.5	
O=C1C(=Cc2ccccc2)CN(C(=O)CCCC(=O)N2CC(=Cc3ccccc3)C(=O)C(=Cc3ccccc3)C2)CC1=Cc1ccccc1 [Compound 1d, 1,5-Bis-(3,5-dibenzylidene-4-oxo-piperidin-1-yl)pentane-1,5-dione]	0.7	11500 ± 300 nM	1610 ± 50 nM	5.0	0.9	
O=C1C(=Cc2ccccc2)CN(C(=O)CCCCCCC(=O)N2CC(=Cc3ccccc3)C(=O)C(=Cc3ccccc3)C2)CC1=Cc1ccccc1 [Compound 1e, 1,8-Bis-(3,5-dibenzylidene-4-oxo-piperidin-1-yl)octane-1,8-dione]	0.5	15300 ± 4200 nM	1530 ± 540 nM	5.3	0.8	
O=C1C(=Cc2ccccc2)CN(C(=O)C#CC(=O)N2CC(=Cc3ccccc3)C(=O)C(=Cc3ccccc3)C2)CC1=Cc1ccccc1 [Compound 1g, 1,4-Bis-(3,5-dibezylidene-4-oxo-piperidin-1-yl)-but-2-yne-1,4-dione]	0.8			5.4	0.6	
O=C1C(=Cc2ccccc2)CN(C(=O)C=CC=CC(=O)N2CC(=Cc3ccccc3)C(=O)C(=Cc3ccccc3)C2)CC1=Cc1ccccc1 [Compound 1h, 1,6-Bis-(3,5-dibenzylidene-4-oxo-piperidin-1-yl)-hexa-2,4-diene-1,6-dione]	0.1	79000 ± 10200 nM	25100 ± 15800 nM	0.3	0.1	
O=C1C(=Cc2ccccc2)CN(C(=O)c2ccccc2C(=O)N2CC(=Cc3ccccc3)C(=O)C(=Cc3ccccc3)C2)CC1=Cc1ccccc1 [Compound 1i, 1,2-Bis-[(3,5-dibenzylidene-4-oxo-piperidin-1-yl)-1-carbonyl]benzene]	1.9			9.5	1.3	
O=C1C(=Cc2ccccc2)CN(C(=O)c2cccc(C(=O)N3CC(=Cc4ccccc4)C(=O)C(=Cc4ccccc4)C3)c2)CC1=Cc1ccccc1 [Compound 1j, 1,3-Bis-[(3,5-dibenzylidene-4-oxo-piperidin-1-yl)-1-carbonyl]benzene]	0.1			0.7	0.1	
N[C@@H](Cc1ccc(N(CCCl)CCCl)cc1)C(=O)O [Melphalan, reference compound]			3240 ± 790 nM			
